Reference: article PMC3000598 (Phytochemistry letters, 2008)

Legend:
COX-1 = details: cellular as well as cell-free assays; ref Albert et al. (2002); cited from earlier work
5-LOX = details: cellular as well as cell-free assays; ref Albert et al. (2002); cited from earlier work
[1] = system: 5-LOX catalyzed LTB4 formation; assay: In vitro assay for leukotriene; type: cell-based; details: Homo sapiens, Leukocyte, 10 min, read-out: IC50 5-LOX mediated LTB4 formation
Procedure, shortened: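 Human venous-blood polymorphonuclear leukocytes isolated by sedimentation rate and lysis tolerance; viability checked by 0.4% trypan blue. Cells (4500 cells/mL) were incubated with the ethanol-dissolved test compound, CaCl2, A23187 and arachidonic acid for 10 min at 37 °C with shaking. The reaction was stopped with 10% HCO2H, and LTB4 was measured by competitive EIA.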

Row | Compound | COX-1 inhibition (COX-1) | 5-LOX inhibition (5-LOX) | IC50 [1]
1 | CC(C)=CCC[C@]1(C)[C@@H](CC=C(C)C)C[C@@]2(CC=C(C)C)C(=O)[C@]1(C(=O)C(C)C)C(=O)C(CC=C(C)C)=C2O [hyperforin] | dual COX-1/5-LOX inhibitor | dual COX-1/5-LOX inhibitor | 
2 | CC(c1cc2ccccc2s1)N(O)C(N)=O (stereo not drawn) [Zileuton] |  |  | 5 µM
